Measured values: ChEMBL document CHEMBL1949633, “Novel morpholine ketone analogs as potent histamine H3 receptor inverse agonists with wake activity” (Bioorg Med Chem Lett, 2012)
pIC50, pKi: −log10 of the molar value. Blank lines part the entries; values can stand above or below the compound they belong to. The source made the active and inactive calls. No cut-off for these calls is given here.

Tests used:
[1] = Half life in dog liver microsomes; type: ADME, Canis lupus familiaris, Microsome
Histamine H3 receptor [2] = biological target: Histamine H3 receptor (Rattus norvegicus, UniProt Q9QYN8); assay: Displacement of [3H]NAMH from rat histamine H3 receptor
Sequence of Histamine H3 receptor (Rattus norvegicus, UniProt Q9QYN8) (Q9QYN8 whole entry): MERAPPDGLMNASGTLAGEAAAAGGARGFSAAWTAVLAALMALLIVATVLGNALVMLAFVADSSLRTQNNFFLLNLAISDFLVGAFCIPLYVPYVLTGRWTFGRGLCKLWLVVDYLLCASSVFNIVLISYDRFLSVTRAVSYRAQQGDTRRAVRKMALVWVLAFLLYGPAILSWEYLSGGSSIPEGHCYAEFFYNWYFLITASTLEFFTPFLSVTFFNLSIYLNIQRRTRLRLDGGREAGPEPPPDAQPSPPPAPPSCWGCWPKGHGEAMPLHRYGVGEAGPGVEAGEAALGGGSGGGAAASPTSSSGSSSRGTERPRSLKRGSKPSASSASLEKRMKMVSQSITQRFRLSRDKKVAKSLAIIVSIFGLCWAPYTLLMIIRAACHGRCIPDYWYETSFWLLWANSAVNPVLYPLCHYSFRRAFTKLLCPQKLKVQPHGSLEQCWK
Procedure, shortened: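 Radioligand binding with [3H]NAMH in membranes from cells transfected with human or rat H3 receptor. Ki values averaged from at least two determinations; assay-to-assay variation typically within 2.5-fold.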

[3] = Half life in human liver microsomes; type: ADME, Microsome
[4] = Half life in rat liver microsomes; type: ADME, Microsome
[5] = Half life in mouse liver microsomes; type: ADME, Microsome
Histamine H3 receptor [6] = biological target: Histamine H3 receptor (Homo sapiens, UniProt Q9Y5N1); assay: Displacement of [3H]NAMH from human histamine H3 receptor
Sequence of Histamine H3 receptor (Homo sapiens, UniProt Q9Y5N1) (Q9Y5N1 whole entry): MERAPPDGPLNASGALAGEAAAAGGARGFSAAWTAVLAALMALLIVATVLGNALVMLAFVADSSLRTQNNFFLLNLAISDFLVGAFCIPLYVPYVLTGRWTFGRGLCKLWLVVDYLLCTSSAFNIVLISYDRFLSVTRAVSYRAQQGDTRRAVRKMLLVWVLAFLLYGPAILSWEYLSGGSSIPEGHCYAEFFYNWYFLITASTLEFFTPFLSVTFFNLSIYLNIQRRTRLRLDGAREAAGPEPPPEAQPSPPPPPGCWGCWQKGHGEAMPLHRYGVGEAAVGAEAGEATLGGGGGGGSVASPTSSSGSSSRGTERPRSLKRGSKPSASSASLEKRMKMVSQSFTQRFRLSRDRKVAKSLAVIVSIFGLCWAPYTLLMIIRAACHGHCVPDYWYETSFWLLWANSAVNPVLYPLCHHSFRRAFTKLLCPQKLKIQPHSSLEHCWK

Rattus norvegicus [7] = assay: Effect on sleep-awake cycle in EEG/EMG Sprague-Dawley rat model assessed as wake promotion at 60 mg/kg, ip after 4 hrs; type: functional; conditions: route intraperitoneal
[8] = Drug uptake in rat brain at 10 mg/kg, ip measured after 1 hr; type: ADME, organism-based; parameters: dose 10 mg/kg, route intraperitoneal; conditions: read-out: Drug uptake
Procedure, shortened: (§1)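 Male-unspecified rats dosed 10 mg/kg ip in 0.5% methylcellulose, 0.2% Tween 80 in water; brain concentration (ng/g) measured at 1, 4, 6 and 24 h post dose. Brain-to-plasma ratio taken at 1 h.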

Rattus norvegicus [9] = assay: Effect on sleep-awake cycle in ip dosed EEG/EMG Sprague-Dawley rat model assessed as wake promotion after 4 hrs; type: functional, organism-based
Rattus norvegicus [10] = assay: Effect on sleep-awake cycle in ip dosed EEG/EMG Sprague-Dawley rat model assessed as wake promotion time at 60 mg/kg, ip (reference value: 101 +/- 7 mins); type: functional; conditions: route intraperitoneal
Rattus norvegicus [11] = assay: AUC (0 to 6 hrs) in rat at 5 mg/kg, po; type: ADME, organism-based, Plasma; parameters: time < 6 hr, dose 5 mg/kg, route oral; conditions: in vivo
Rattus norvegicus [12] = assay: Effect on sleep-awake cycle in EEG/EMG Sprague-Dawley rat model assessed as increase in slow-wave sleep at 60 mg/kg, ip after 4 hrs; type: functional, organism-based; parameters: dose 60 mg/kg
Rattus norvegicus [13] = assay: Effect on sleep-awake cycle in EEG/EMG Sprague-Dawley rat model assessed as increase in rapid eye movement sleep at 30 mg/kg, ip after 4 hrs; type: functional, organism-based; parameters: dose 30 mg/kg
[14] = Oral bioavailability in rat at 5 mg/kg; type: ADME, organism-based; conditions: in vivo
Procedure, shortened: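 Rats received 5 mg/kg po in 50% Tween 80, 40% propylene carbonate and 10% propylene glycol. The iv comparison dose was formulated in 3% DMSO, 30% solutol and 67% phosphate-buffered saline.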

Cytochrome P450 2D6 = Cytochrome P450 2D6 (Homo sapiens, UniProt P10635); assay: Inhibition of CYP2D6; type: ADME
Sequence of Cytochrome P450 2D6 (P10635 whole entry): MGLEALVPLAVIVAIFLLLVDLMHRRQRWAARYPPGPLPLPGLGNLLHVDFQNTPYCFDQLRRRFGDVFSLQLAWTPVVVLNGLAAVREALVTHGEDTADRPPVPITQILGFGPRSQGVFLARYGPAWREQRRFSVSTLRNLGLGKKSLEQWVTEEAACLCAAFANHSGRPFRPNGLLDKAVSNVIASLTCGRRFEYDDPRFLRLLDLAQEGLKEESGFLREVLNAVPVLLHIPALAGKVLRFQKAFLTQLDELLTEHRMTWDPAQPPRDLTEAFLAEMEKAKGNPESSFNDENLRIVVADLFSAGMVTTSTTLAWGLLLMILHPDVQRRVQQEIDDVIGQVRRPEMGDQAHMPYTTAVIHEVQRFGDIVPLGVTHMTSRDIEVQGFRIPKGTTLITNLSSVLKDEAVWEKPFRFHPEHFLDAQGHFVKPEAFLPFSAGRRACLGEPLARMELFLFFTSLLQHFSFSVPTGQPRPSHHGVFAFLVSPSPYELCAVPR

Rattus norvegicus [15] = assay: Effect on sleep-awake cycle in EEG/EMG Sprague-Dawley rat model assessed as increase in EEG theta range at 30 to 60 mg/kg, ip after 1 hr; type: functional; conditions: dose mg/kg 30-60; route intraperitoneal
Procedure, shortened: (§2)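 Male Sprague Dawley rats were surgically implanted for chronic EEG and EMG recording and dosed ip at 10, 30 or 60 mg/kg or with vehicle. Line 2 is read as cumulative time awake over 4 h post-dose (4 h AUC), or percent time awake. Line 1 is theta-range EEG power (~6–9 Hz, FFT amplitude) at 1 h. n = 7-8/group; Dunnett's test versus vehicle.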

[16] = biological target: Sigma non-opioid intracellular receptor 1 (Homo sapiens) (UniProt Q99720); assay: Inhibition of human sigma 1 receptor at 10 uM
Sequence of Sigma non-opioid intracellular receptor 1 (Homo sapiens) (Q99720 whole entry): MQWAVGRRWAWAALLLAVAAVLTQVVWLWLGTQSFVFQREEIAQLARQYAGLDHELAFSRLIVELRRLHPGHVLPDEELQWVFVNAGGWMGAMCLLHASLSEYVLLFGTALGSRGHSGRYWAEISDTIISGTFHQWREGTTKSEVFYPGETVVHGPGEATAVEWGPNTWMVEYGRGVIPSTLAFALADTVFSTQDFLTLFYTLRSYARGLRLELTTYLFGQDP
Procedure, shortened: (§3)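 Selectivity panel of 70 GPCRs, ion channels and enzymes run by a contract screening service; percent inhibition at 10 µM test concentration.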

[17] = Aqueous solubility of the compound at pH 7.4; type: physicochemical; conditions: aqueous medium
[18] = Ratio of drug uptake in rat brain to plasma at 10 mg/kg, ip measured after 1 hr; type: ADME, organism-based; parameters: dose 10 mg/kg, route intraperitoneal; conditions: read-out: BPR; procedure, shortened: as §1
Cytochrome P450 3A4 = Cytochrome P450 3A4 (Homo sapiens, UniProt P08684); assay: Inhibition of CYP3A4; type: ADME
Sequence of Cytochrome P450 3A4 (P08684 whole entry): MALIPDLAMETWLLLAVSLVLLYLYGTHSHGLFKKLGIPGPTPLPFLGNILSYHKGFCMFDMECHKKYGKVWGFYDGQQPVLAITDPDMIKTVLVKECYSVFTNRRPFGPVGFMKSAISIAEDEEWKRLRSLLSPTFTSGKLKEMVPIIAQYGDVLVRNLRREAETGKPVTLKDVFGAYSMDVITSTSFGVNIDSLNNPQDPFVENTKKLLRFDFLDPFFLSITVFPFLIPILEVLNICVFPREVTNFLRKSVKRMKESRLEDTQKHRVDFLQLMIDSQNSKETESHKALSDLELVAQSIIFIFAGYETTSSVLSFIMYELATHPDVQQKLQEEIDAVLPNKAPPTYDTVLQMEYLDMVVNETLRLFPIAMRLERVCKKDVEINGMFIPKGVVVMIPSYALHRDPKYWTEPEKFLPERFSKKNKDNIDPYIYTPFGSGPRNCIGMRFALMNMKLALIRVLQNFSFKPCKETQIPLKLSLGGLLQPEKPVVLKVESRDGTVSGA

Rattus norvegicus [19] = assay: Effect on sleep-awake cycle in EEG/EMG Sprague-Dawley rat model assessed as increase in rapid eye movement sleep at 60 mg/kg, ip after 4 hrs; type: functional, organism-based; parameters: dose 60 mg/kg
Rattus norvegicus [20] = assay: Effect on sleep-awake cycle in EEG/EMG Sprague-Dawley rat model assessed as sleep rebound at 10 to 60 mg/kg, ip up to 22 hrs; type: functional, organism-based
Rattus norvegicus [21] = assay: Effect on sleep-awake cycle in EEG/EMG Sprague-Dawley rat model assessed as wake promotion at 60 mg/kg, ip after 4 hrs relative to control; type: functional; conditions: route intraperitoneal; procedure, shortened: as §2
Cytochrome P450 2C19 = Cytochrome P450 2C19 (Homo sapiens, UniProt P33261); assay: Inhibition of CYP2C19; type: ADME
Sequence of Cytochrome P450 2C19 (P33261 whole entry): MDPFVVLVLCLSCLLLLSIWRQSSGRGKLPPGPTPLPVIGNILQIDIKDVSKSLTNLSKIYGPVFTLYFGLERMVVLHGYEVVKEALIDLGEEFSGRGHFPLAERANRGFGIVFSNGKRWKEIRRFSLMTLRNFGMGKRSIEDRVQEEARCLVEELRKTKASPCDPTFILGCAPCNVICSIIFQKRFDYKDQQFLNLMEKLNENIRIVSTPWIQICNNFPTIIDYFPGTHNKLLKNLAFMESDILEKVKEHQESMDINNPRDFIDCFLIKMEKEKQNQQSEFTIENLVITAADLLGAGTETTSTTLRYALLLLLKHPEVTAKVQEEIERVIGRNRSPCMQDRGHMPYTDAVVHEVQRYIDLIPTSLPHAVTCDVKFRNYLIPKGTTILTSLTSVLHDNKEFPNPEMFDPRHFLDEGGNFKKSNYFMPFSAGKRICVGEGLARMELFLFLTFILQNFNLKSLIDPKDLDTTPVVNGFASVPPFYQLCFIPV

Rattus norvegicus [22] = assay: Toxicity in EEG/EMG Sprague-Dawley rat model assessed as adverse EEG activity at 10 to 60 mg/kg, ip; type: organism-based; parameters: dose 10-60 mg/kg, route intraperitoneal; conditions: in vivo
Rattus norvegicus [23] = assay: Effect on sleep-awake cycle in EEG/EMG Sprague-Dawley rat model assessed as increase in slow-wave sleep at 30 mg/kg, ip after 4 hrs; type: functional, organism-based; parameters: dose 30 mg/kg
Cytochrome P450 1A2 = biological target: T1, Cytochrome P450 1A2 (Homo sapiens, UniProt P05177); assay: Inhibition of CYP1A2; type: ADME
T1 sequence (P05177 whole entry): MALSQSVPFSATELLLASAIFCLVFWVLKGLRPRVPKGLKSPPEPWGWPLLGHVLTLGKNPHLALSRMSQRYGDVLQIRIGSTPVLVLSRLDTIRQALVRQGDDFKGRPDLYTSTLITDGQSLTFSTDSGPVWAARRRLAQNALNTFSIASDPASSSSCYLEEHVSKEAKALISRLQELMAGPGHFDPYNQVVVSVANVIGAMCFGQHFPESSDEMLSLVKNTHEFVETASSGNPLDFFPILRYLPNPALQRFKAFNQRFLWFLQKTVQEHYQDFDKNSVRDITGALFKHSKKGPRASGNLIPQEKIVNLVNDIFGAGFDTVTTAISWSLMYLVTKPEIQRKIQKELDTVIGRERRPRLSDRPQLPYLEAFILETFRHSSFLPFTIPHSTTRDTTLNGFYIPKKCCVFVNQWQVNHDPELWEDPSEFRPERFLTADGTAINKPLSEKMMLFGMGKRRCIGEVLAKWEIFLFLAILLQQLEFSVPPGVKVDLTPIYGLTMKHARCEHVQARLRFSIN

Rattus norvegicus [24] = assay: Effect on sleep-awake cycle in EEG/EMG Sprague-Dawley rat model assessed as change in EEG theta frequency at 30 to 60 mg/kg, ip after 1 hr; type: functional, organism-based
Cytochrome P450 2C9 = Cytochrome P450 2C9 (Homo sapiens, UniProt P11712); assay: Inhibition of CYP2C9; type: ADME
Sequence of Cytochrome P450 2C9 (P11712 whole entry): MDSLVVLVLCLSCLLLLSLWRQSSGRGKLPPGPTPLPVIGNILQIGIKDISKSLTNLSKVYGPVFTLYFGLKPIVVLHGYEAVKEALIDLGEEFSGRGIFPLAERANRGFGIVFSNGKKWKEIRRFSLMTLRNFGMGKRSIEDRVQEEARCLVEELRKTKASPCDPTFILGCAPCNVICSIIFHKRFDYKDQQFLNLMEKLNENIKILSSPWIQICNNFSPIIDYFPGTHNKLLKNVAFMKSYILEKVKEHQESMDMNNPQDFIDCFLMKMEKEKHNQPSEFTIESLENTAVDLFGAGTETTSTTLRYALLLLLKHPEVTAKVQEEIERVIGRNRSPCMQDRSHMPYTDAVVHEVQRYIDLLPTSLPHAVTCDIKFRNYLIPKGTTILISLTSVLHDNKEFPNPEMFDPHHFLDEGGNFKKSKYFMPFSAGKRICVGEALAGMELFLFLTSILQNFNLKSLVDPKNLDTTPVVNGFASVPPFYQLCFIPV

[25] = biological target: Nischarin (Rattus norvegicus) (UniProt Q4G017); assay: Inhibition of rat imidazoline I2 receptor at 10 uM; procedure, shortened: as §3
Sequence of Nischarin (Rattus norvegicus) (Q4G017 whole entry): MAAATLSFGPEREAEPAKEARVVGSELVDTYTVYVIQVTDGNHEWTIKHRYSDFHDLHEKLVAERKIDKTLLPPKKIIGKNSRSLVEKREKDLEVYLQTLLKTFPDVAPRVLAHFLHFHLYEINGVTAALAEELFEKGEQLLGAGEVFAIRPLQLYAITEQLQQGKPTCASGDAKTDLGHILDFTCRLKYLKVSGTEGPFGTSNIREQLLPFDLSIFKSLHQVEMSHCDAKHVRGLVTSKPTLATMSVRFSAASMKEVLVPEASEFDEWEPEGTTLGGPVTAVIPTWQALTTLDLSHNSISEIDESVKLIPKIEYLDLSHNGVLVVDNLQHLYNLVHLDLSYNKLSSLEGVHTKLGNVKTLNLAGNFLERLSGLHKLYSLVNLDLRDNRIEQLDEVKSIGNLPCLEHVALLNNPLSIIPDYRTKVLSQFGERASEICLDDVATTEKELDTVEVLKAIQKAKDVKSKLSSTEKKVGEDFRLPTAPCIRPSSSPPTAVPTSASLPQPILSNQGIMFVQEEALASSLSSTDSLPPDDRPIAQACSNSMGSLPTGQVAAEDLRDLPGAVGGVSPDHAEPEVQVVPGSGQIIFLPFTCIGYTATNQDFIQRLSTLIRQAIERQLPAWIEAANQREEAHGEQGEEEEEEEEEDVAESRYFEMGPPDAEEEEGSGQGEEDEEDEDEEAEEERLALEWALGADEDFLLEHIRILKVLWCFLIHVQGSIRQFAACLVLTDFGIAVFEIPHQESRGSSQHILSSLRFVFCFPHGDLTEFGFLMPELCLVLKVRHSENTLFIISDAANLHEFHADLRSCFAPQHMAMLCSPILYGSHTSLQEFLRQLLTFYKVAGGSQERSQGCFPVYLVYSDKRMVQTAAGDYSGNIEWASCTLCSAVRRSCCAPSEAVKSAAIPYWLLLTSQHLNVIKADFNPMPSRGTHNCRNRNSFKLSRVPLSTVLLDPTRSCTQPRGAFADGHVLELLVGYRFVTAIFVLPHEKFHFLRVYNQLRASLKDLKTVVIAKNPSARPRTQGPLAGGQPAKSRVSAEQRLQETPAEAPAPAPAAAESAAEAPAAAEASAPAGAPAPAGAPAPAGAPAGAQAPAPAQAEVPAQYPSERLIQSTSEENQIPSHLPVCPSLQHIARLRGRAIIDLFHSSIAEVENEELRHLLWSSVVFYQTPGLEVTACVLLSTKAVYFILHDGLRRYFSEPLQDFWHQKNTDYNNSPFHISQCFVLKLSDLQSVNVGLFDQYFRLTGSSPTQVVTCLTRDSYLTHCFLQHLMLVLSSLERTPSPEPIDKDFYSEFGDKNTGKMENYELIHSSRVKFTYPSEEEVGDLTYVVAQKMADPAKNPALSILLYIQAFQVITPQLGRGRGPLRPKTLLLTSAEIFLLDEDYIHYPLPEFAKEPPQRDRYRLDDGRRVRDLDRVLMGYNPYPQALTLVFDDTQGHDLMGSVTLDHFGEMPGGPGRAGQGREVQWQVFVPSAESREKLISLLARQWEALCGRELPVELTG

Rattus norvegicus [26] = assay: Effect on sleep-awake cycle in ip dosed EEG/EMG Sprague-Dawley rat model assessed as wake promotion time at 30 mg/kg, ip (reference value: 101 +/- 7 mins); type: functional; conditions: route intraperitoneal
Rattus norvegicus [27] = assay: Effect on sleep-awake cycle in ip dosed EEG/EMG Sprague-Dawley rat model assessed as wake promotion time at 10 mg/kg, ip (reference value: 101 +/- 7 mins); type: functional; conditions: route intraperitoneal
Brain = assay: Drug uptake in rat brain at 10 mg/kg, ip measured after 24 hrs; type: ADME, organism-based; parameters: dose 10 mg/kg, route intraperitoneal; conditions: in vivo; procedure, shortened: as §1
[28] = Drug uptake in rat brain at 10 mg/kg, ip measured after 4 hrs; type: ADME, organism-based; parameters: dose 10 mg/kg, route intraperitoneal; conditions: read-out: Drug uptake; procedure, shortened: as §1
[29] = Drug uptake in rat brain at 10 mg/kg, ip measured after 6 hrs; type: ADME, organism-based; parameters: dose 10 mg/kg, route intraperitoneal; conditions: read-out: Drug uptake; procedure, shortened: as §1

Structure (SMILES): O=C(CN1CCOCC1)c1ccc(OCCCN2CCCC2)cc1
pKi (Histamine H3 receptor [2]): 6.23
pKi (Histamine H3 receptor [6]): 6.97

Structure (SMILES): CC1(C)CCCN1CCCOc1ccc(C(=O)CN2CCOCC2)cc1
pKi (Histamine H3 receptor [2]): < 6.00
pKi (Histamine H3 receptor [6]): < 6.00

Structure (SMILES): CC(C(=O)c1ccc(OCCCN2CCC[C@H]2C)cc1)N1CCOCC1 (stereo partly specified)
half-life [1]: > 40 min
pKi (Histamine H3 receptor [2]): 6.98
half-life [3]: > 40 min
half-life [4]: > 40 min
half-life [5]: > 40 min
pKi (Histamine H3 receptor [6]): 8.10

Structure (SMILES): COC[C@H]1CCCN1CCCOc1ccc(C(=O)CN2CCOCC2)cc1
pKi (Histamine H3 receptor [2]): < 5.52
pKi (Histamine H3 receptor [6]): 5.93

Structure (SMILES): C[C@H]1CCCN1CCCOc1ccc(C(=O)CN2CCOCC2)cc1
pKi (Histamine H3 receptor [2]): 6.05

Structure (SMILES): COC[C@@H]1CCCN1CCCOc1ccc(C(=O)CN2CCOCC2)cc1
pKi (Histamine H3 receptor [2]): < 5.52
pKi (Histamine H3 receptor [6]): < 5.52

Now from value to compound, other results behind:

half-life [1]: 10 min
pKi (Histamine H3 receptor [2]): 7.48
half-life [3]: 8 min
half-life [4]: 9 min
half-life [5]: > 40 min
pKi (Histamine H3 receptor [6]): 8.05
Structure (SMILES): C[C@@H]1CCCN1CCCOc1ccc(C(=O)C(C)(C)N2CCOCC2)cc1

pKi (Histamine H3 receptor [2]): 6.76
pKi (Histamine H3 receptor [6]): 7.49
Structure (SMILES): O=C(CN1CCCCC1)c1ccc(OCCCN2CCCC2)cc1

pKi (Histamine H3 receptor [2]): 7.30
concentration at 1 h [8]: 3770 ng/g
AUC (Rattus norvegicus [11]): 109 ng·h/mL
bioavailability [14]: 14%
pIC50 (Cytochrome P450 2D6): < 4.52
inhibition [16]: 78%
solubility [17]: > 145 µg/mL
Kp at 1 h [18]: 30.7
pIC50 (Cytochrome P450 3A4): < 4.52
pIC50 (Cytochrome P450 2C19): < 4.52
pIC50 (Cytochrome P450 1A2): < 4.52
pIC50 (Cytochrome P450 2C9): < 4.52
inhibition [25]: 67%
Structure (SMILES): C[C@@H]1CCCN1CCCOc1ccc(C(=O)CN2CCOCC2)cc1
Activity (Rattus norvegicus [7]): 93%
Activity (Rattus norvegicus [9]): Dose-dependent effect
Time (Rattus norvegicus [10]): 222 min
Activity (Rattus norvegicus [12]): Active
Activity (Rattus norvegicus [13]): Active
fold change (FC) (Rattus norvegicus [15]): 2
Activity (Rattus norvegicus [19]): Active
Activity (Rattus norvegicus [20]): inactive
fold change (FC) (Rattus norvegicus [21]): 2.2
Activity (Rattus norvegicus [22]): Non-toxic
Activity (Rattus norvegicus [23]): Active
Activity (Rattus norvegicus [24]): inactive
Time (Rattus norvegicus [26]): 163 min
Time (Rattus norvegicus [27]): 118 min

pKi (Histamine H3 receptor [2]): 7.11
pKi (Histamine H3 receptor [6]): 8.00
Structure (SMILES): C[C@@H]1CN(CC(=O)c2ccc(OCCCN3CCC[C@H]3C)cc2)C[C@H](C)O1

pKi (Histamine H3 receptor [2]): 7.25
concentration at 1 h [8]: 3930 ng/g
Drug uptake (Brain): Not Active
concentration at 4 h [28]: 1610 ng/g
concentration at 6 h [29]: 955 ng/g
Structure (SMILES): CC1CCCN1CCCOc1ccc(C(=O)CN2CCOCC2)cc1 (racemic)

pKi (Histamine H3 receptor [2]): 6.36
pKi (Histamine H3 receptor [6]): 7.18
Structure (SMILES): O=C(CN1CCOCC1)c1ccc(OCCCN2CCCCC2)cc1

pKi (Histamine H3 receptor [2]): 6.61
pKi (Histamine H3 receptor [6]): 7.72
Structure (SMILES): Cc1cc(OCCCN2CCC[C@H]2C)ccc1C(=O)CN1CCOCC1
